Experiments:
Type in all cases: functional
Mus musculus [1] = organism: Mus musculus; experiment: Sedative activity was determined by measuring the loss of the righting reflux induced by chlorprothixene in mice
Method in brief: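 Male albino DS mice (20-24 g), ten per group, given oral test drug (arabic gum suspension) combined with chlorprothixene 2 mg/kg ip; samples estimated 60 min after dosing.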

Mus musculus [2] = organism: Mus musculus; experiment: Sedative activity was determined by measuring the loss of the righting reflux induced by thiopental sodium in mice
Method in brief: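 Male albino DS mice (20-24 g), ten per group, pretreated orally (arabic gum suspension), then given thiopental sodium 35 mg/kg iv. ED50 = dose producing 50% increase in duration of anesthesia, by regression analysis.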

Mus musculus [3] = organism: Mus musculus; experiment: Antianxiety activity was determined by measuring the antagonism of foot shock induced fighting (taming) in mice
Method in brief: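 Male albino DS mice (20-24 g), oral dosing as arabic gum suspension. Paired mice under glass enclosure given foot shocks (5 Hz, 2 ms, DC 50 V); pairs with 15–20 fighting episodes in 3 min selected, five pairs per dose. Responses counted before and 60 min after dosing; ED50 = dose giving 50% inhibition, by regression analysis.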

Mus musculus [4] = organism: Mus musculus; experiment: Sedative activity was determined by measuring the inhibition of spontaneous motor activity
Mus musculus [5] = organism: Mus musculus; experiment: Muscle relaxation was determined by using rotatory drum (rotarod) in mice, activity is expressed as ED50 values
Method in brief: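 Male albino DS mice (20-24 g), groups of five, oral dosing in aqueous arabic gum. At 60 min placed on a 3 cm wooden rod turning at 5 rpm; animals falling off within 2 min counted. ED50 estimated by up and down method.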

Mus musculus [6] = organism: Mus musculus; experiment: Anticonvulsant activity was determined as the degree of protection against convulsions induced by pentylenetetrazole in mice
Method in brief: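 Male albino DS mice (20-24 g), ten per group, dosed orally as arabic gum suspension. Challenged 60 min later with pentylenetetrazole 125 mg/kg sc; protection from convulsion and death scored over 2 h observation. ED50 (dose protecting 50%) estimated by probit method; 95% confidence limits given.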

Structure (SMILES) | ED50 (Mus musculus [1]) | ED50 (Mus musculus [2]) | ED50 (Mus musculus [3]) | ED50 (Mus musculus [4]) | ED50 (Mus musculus [5]) | ED50 (Mus musculus [6])
NCC(=O)NCc1nnc(C2CC2)n1-c1ccc(Cl)cc1C(=O)c1ccccc1Cl | 0.49 mg/kg | 4.94 mg/kg | 2.34 mg/kg | 1.5 mg/kg | 18.7 mg/kg | 0.88 mg/kg
Cc1nnc(CNC(=O)CN)n1-c1ccc(Cl)cc1C(=O)c1ccccc1 | 0.94 mg/kg | 0.72 mg/kg | 3.02 mg/kg | 4.25 mg/kg | 3.94 mg/kg | 0.38 mg/kg
Cc1nnc2n1-c1ccc(Cl)cc1C(c1ccccc1Cl)=NC2 [TRIAZOLAM] |  | 0.18 mg/kg | 0.4 mg/kg | 0.054 mg/kg | 0.83 mg/kg | 0.039 mg/kg
CN(C(=O)CNC(=O)CN)c1ccc(Cl)cc1C(=O)c1ccccc1Cl [LORZAFONE ANHYDROUS] | 2.59 mg/kg | 0.8 mg/kg | 3.2 mg/kg | 1.4 mg/kg |  | 0.56 mg/kg
Cc1nnc(CNC(=O)C(N)Cc2ccccc2)n1-c1ccc(Cl)cc1C(=O)c1ccccc1Cl (stereo not drawn) | 0.23 mg/kg | 1.52 mg/kg | 0.55 mg/kg | 0.38 mg/kg | 1.83 mg/kg | 0.31 mg/kg
Clc1ccc2c(c1)C(c1ccccc1)=NCc1nncn1-2 [ESTAZOLAM] | 6.22 mg/kg | 2.32 mg/kg | 2.62 mg/kg | 3.09 mg/kg | 5.44 mg/kg | 0.52 mg/kg
Cc1nnc(CNC(=O)CN)n1-c1ccc(Cl)cc1C(=O)c1ccccc1F | 0.16 mg/kg | 0.25 mg/kg | 0.28 mg/kg | 1.52 mg/kg | 1.84 mg/kg | 0.09 mg/kg
NCC(=O)NCc1nncn1-c1ccc(Cl)cc1C(=O)c1ccccc1 | 1.66 mg/kg | 1.97 mg/kg | 5.71 mg/kg | 31.7 mg/kg | 11.8 mg/kg | 1.37 mg/kg
CN(C(=O)CNC(=O)CN)c1ccc(Cl)cc1C(=O)c1ccccc1 |  | 5.2 mg/kg | 10.9 mg/kg | 15.2 mg/kg | 29.3 mg/kg | 2.16 mg/kg
Cc1nnc(CNC(=O)CN)n1-c1ccc(Cl)cc1C(=O)c1ccccc1Cl | 0.62 mg/kg | 0.27 mg/kg | 0.58 mg/kg | 0.31 mg/kg | 2.09 mg/kg | 0.26 mg/kg
Cc1nnc2n1-c1ccc(Cl)cc1C(c1ccccc1)=NC2 [ALPRAZOLAM] | 0.25 mg/kg | 0.36 mg/kg | 1.09 mg/kg | 0.94 mg/kg | 2.22 mg/kg | 0.22 mg/kg

From ChEMBL document CHEMBL1121989, “Amino acid amide derivatives of 2-[3-(aminomethyl)-4H-1,2,4-triazol-4-yl]benzophenones, a novel class of annelated peptidoaminobenzophenones” (1982)
